STAT1 blocker: reduces IFN-gamma driven STAT1 reporter signal; NIH 3T3 STAT1-luciferase reporter, luminescence; inhibition, % at 5.5 µM; 200,000 compounds, 0.35% hits; AID 920;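 active = inhibition above a set limit, the mean inhibition across all tested compounds plus 3 SD, cut at about 34% in these data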;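 also: 0% = IFN-gamma with DMSO and 100% = IFN-gamma with 300 µM nifuroxazide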
STAT3 act: increases IL-6 driven STAT3 reporter signal | U3A cells, IL-6 STAT3-luciferase reporter, luminescence; 100% = signal with IL-6 EC80 alone | activation (% of control), % at 5.6 µM | 190,000 compounds, 0.91% hits | AID 871;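 active = activation above the screen-wide mean of compound activation plus 3 SD, cut at about 130% in these data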;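 also: 0% = background luminescence of wells with medium and substrate only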
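Material: STAT1-lacking human U3A cells, STAT3 luciferase reporter | Benchmarks: IL-6-only wells as 100% reference | Probe or stimulus: IL-6 (33 ng/mL) | Timing: Compound 1 h, then IL-6 6 h at 37 °C | Detection: Luminescence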
C8 TRAIL sens: sensitizes caspase-8 expressing cells to TRAIL; NB7+C8 cells + TRAIL, ATPlite viability luminescence; inhibition (viability loss, TRAIL sensitization), % at 10 µM; 360,000 compounds, 1% hits;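 active = compounds causing at least 50% loss of cell viability in the single-dose screen, relative to plate controls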
STAT3 inh: reduces IL-6 driven STAT3 reporter signal. AID 862. inhibition, % at 5.5 µM. U3A cells, IL-6 STAT3-luciferase reporter, luminescence; host cell line lacks STAT1. 190,000 compounds, 0.89% hits;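 active = inhibition above the mean inhibition across all screened compounds plus 3 SD, cut at about 44% in these data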;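 also: 0% = DMSO only wells and 100% = 100 µM nifuroxazide control wells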
PPC-1+TRAIL kill: PPC-1 cancer cell killing with TRAIL present; PPC-1 cells + TRAIL, ATPLite viability luminescence; cell killing (% activity), % at 4 µM or 5 µM; 220,000 compounds, 0.41% hits;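 active = cell killing above 50% in the first pass at 4 µM, then a duplicate retest at 5 µM averaging 50% or more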;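 also: plate controls were cells with TRAIL plus DMSO for no effect and medium-only wells lacking cells for full effect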
* marks the source's active call; other numbers are inactive results; . = no result shown. The list is not random: actives were taken first. Their share in the collection is about 1.8%.

SMILES	STAT1 blocker	STAT3 act	C8 TRAIL sens	STAT3 inh	PPC-1+TRAIL kill
CCOC(=O)c1ccc(Oc2nc(N(C)C)nc(N3CCOCC3)n2)cc1	6	97	6	7	8
Cc1ccccc1NC(=O)CSc1ccc(-c2cccnc2)nn1	.	.	14	.	.
O=C(N/N=C/c1cc([N+](=O)[O-])ccc1O)c1cccc(N2CCCC2=O)c1	.	.	5	.	.
Cc1cc2sc3ccc(C#CC4(O)CCCCC4)cc3c(=O)c2cc1C	.	.	88*	.	.
CC(C)Cc1csc(=S)[nH]1	.	.	-10	.	.
Cc1nc2cc(NC(=O)Nc3cccc([N+](=O)[O-])c3)ccc2n1C	.	.	59*	.	.
Cc1ccc(NC(=O)Nc2cccs2)cc1	-19	112	28	-10	15
O=C(CC1CCCCC1)c1c(O)c2ccccc2oc1=O	2	96	54*	10	-2
C[C@H]1CN([C@@H](C)CO)C(=O)CCCn2nncc2CO[C@@H]1CN(C)Cc1ccncc1	.	.	9	.	.
COc1ccc(Cl)cc1C(=O)Nc1ccc2c(c1)OCO2	-38	151*	2	-55	27
COc1ccc2cc(-c3ccccc3F)ncc2c1	.	.	53*	.	.
Cc1cc(C)n2nc(C(=O)Nc3ccc4c(c3)OCCO4)nc2n1	.	.	51*	.	.
Oc1ccccc1-c1csc(-c2ccccc2)n1	-38	170*	0	-77	49
CCOC(=O)C1=C(O)/C(=C/c2ccc(-c3ccccc3C(=O)O)o2)SC1=Nc1ccc(C)cc1	.	.	9	.	.
N#Cc1ccc(NC(=O)Cn2cnc(S(=O)(=O)N3CCOCC3)c2)cc1	.	.	12	.	.
Cc1ccc(C(=O)Nc2ccc3c(c2)OCO3)cc1	20	72	74*	32	72*
Cc1cc(C)c2c(=N)c3ccccc3n(CCCCCCCCn3c4ccccc4c(=N)c4c(C)cc(C)nc43)c2n1	.	.	79*	.	.
CCOC(=O)N1CCC(Nc2c(OCC)c(=O)c2=O)CC1	-7	100	4	9	52*
O=C(COC(=O)c1n[nH]c2ccccc12)NC(=O)NC12CC3CC(CC(C3)C1)C2	-8	93	57*	14	14
CCOC(=O)c1cc2c(s1)-c1ccccc1CC2	-34	174*	-1	-76	12
O=C(CSc1nccn1-c1ncc(C(F)(F)F)cc1Cl)c1ccc(Cl)cc1	-36	197*	7	-101	17
Cc1ccc(-c2nc(N/N=C/c3ccccc3[N+](=O)[O-])c3ccccc3n2)cc1	-26	87	89*	25	31
O=C1CC(Nc2ccc(N3CCOCC3)cc2)C(=O)N1Cc1ccccc1 (stereo not given)	12	97	-11	6	15
Cc1ccc(NC(=O)c2cc3ccccc3oc2=O)cc1S(=O)(=O)N(C)C	58*	20	56*	100*	28
Nc1nc(=S)c2ncn([C@@H]3O[C@H](CO)[C@@H](O)[C@H]3O)c2[nH]1	.	.	73*	.	.
SMILES	STAT1 blocker	STAT3 act	C8 TRAIL sens	STAT3 inh	PPC-1+TRAIL kill
CC1=C(C(=O)Nc2cc(C(=O)N3CCN(c4cccc(C)c4C)CC3)ccc2C)SCCO1	.	.	-2	.	.
CCOC(=O)c1cccc(C2=CC(=O)C[C@H](c3ccc(OC)cc3)C2)c1	.	.	-8	.	.
CCOc1ccc(C(=O)Nc2cccc(C(=O)O)c2)cc1Cl	71*	25	49	93*	26
CC1CCCC(C)N1C(=O)CSc1nc2ccccc2s1 (stereo not given)	-3	133*	8	-39	6
COc1ccc(-c2cnnc(N/N=C/c3ccc(O)c(OC)c3)n2)cc1	-20	100	59*	3	39
C/C(=N\Nc1nc(-c2cc(C)ccc2C)cs1)c1cc2ccccc2oc1=O	9	99	10	-1	0
Cc1ccc(C(=O)COC(=O)c2cc(=O)[nH]c3ccccc23)cc1	-20	109	34	-4	19
Nc1cccc(-c2nc3ccc(C(=O)c4ccccc4)cc3[nH]2)c1	.	.	63*	.	.
COC(=O)C[C@H]1C[C@H]2c3cc(NC(=O)Nc4ccc(C(F)(F)F)cc4)ccc3O[C@H]2[C@@H](CO)O1	.	.	-15	.	.
CN1C(=O)SC(Nc2cccc3ccccc23)C1=O (stereo not given)	-2	99	-10	5	17
c1ccc(-c2csc(Nc3ccccn3)n2)cc1	.	.	31	.	.
Cc1ccc(CNC(=O)C2CCC(=O)N2Cc2ccc(C)cc2)cc1 (stereo not given)	.	.	-19	.	.
COc1ccc(-c2cc(-c3ccc(OC)cc3)c(C#N)c(SC)n2)cc1	-3	96	10	8	3
CC(C)(C)c1ccc(-c2noc(CCC(=O)Nc3cccnc3)n2)cc1	.	.	50*	.	.
Cc1cc(/C=C(\C#N)c2nc3ccccc3[nH]2)c(C)n1C	-47	94	78*	5	25
COc1ccc(Nc2nc(-c3ccccc3)nc3ccccc23)cc1S(=O)(=O)N1CCOCC1	.	.	48*	.	23
c1ccc(-c2noc(-c3cccc4ccccc34)n2)cc1	-46	192*	9	-100	0
Cc1cnc(NC(=O)c2ccc(F)c(S(=O)(=O)N3CCOCC3)c2)s1	.	.	22	.	.
Cc1ccc(C2=NNC(C(O)C(O)C(O)C(C)O)S2)cc1 (stereo not given)	-23	101	8	-4	23
COc1ccccc1CN(C)C(=O)C(c1ccccc1)c1ccccc1	.	.	-4	.	.
NC(Cc1ccc(C(F)(F)F)cc1)c1csc(NC(=O)Nc2ccccc2Cc2ccccc2)n1 (stereo not given)	.	.	79*	.	.
CCOCCCNC(=O)c1cc2c(-c3ccc(Cl)cc3)nn(C)c2s1	1	136*	10	-32	-11
CC(C)c1ccc(NC(=O)Nc2nc(C(N)COCc3ccccc3)cs2)cc1 (stereo not given)	.	.	77*	.	.
C/C(=N\N1CCN(C2c3ccccc3-c3ccccc32)CC1)c1cccnc1	-5	95	4	12	1
COc1ccccc1C(=O)Nc1ccc2c(c1)OCCO2	-43	118	34	-18	37
SMILES	STAT1 blocker	STAT3 act	C8 TRAIL sens	STAT3 inh	PPC-1+TRAIL kill
Nc1ccccc1C#CC(=O)c1ccccc1	.	.	64*	.	.
CCOC(=O)C1=C(COC(=O)/C=C/c2cccc(OC)c2OC)NC(=O)NC1C (stereo not given)	.	.	1	.	.
N#Cc1ccccc1COC(=O)c1cccc(S(=O)(=O)N2CCCC2)c1	.	.	8	.	.
NC(CCc1ccccc1)c1csc(NC(=O)Nc2ccccc2Oc2ccccc2)n1 (stereo not given)	.	.	87*	.	.
O=C1C(=Cc2ccc(Cl)cc2)CCc2ccccc21	.	.	81*	.	.
CCOC(=O)N1CCN(S(=O)(=O)c2ccc(OC)c(Br)c2)CC1	.	.	-5	.	.
COc1cccc(C(=O)N2CCC[C@H]2C(=O)N2CCC[C@H]2C(=O)N[C@H](C)c2ccccc2)c1	.	.	-11	.	.
CCNC(=O)OCCC12CC3CC(CC(C3)C1)C2	-10	105	0	-8	21

Screening results deposited in PubChem by several laboratories.
